We go through 1 compound from PMC8248332 (Chembiochem, 2021).

SMILES strings stand for the structures. pKd: −log10 of the molar value. Square brackets hold non-standard residues; d marks the D form. Peptide text beside a SMILES is read from it. pS = N[C@@H](COP(=O)(O)O)C(=O)O

One experiment has as its target 14‐3‐3ζ. The conditions noted are these: CRaf and the isomer 14‐3‐3ζ; Molzan et al.; cited from earlier work.
In the next experiment the target is T1, 14‐3‐3σ (Homo sapiens, UniProt P31947).
T1 sequence (P31947 1-248): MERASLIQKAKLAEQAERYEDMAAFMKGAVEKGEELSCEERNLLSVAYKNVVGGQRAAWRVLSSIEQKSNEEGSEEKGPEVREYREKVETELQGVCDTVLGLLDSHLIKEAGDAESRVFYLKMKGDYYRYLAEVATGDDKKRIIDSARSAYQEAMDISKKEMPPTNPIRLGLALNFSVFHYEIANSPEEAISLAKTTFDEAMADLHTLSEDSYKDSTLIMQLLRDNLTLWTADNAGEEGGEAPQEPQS
Kind of experiment: Isothermal titration calorimetry. The experiment is classed as binding. The conditions noted are these: dissolved CRaf (1 mM) into 14‐3‐3σ (50 μM), HEPES 25 mM pH 7.4, 25 °C. The essentials:
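14-3-3σ purified by size-exclusion chromatography (20 mM Tris-HCl pH 7.5, 150 mM NaCl, 2 mM DTT), then dialysed into 25 mM HEPES pH 7.4. Cell held 300 μL protein. First injection 0.4 μL, mixing time 0.8 s, 180 s between injections. Enthalpy per injection versus peptide:protein molar ratio fitted sigmoidally; inflection point gives N, slope there gives KD.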
For orientation: ITC needs no label: the signal is the heat of the interaction.

By pKd is commonly meant the negative decadic logarithm of the Kd, by convention in mol/L. As to `CC(C)C[C@H](NC(=O)[C@H](CO)NC(=O)CNC(=O)[C@H](CCC(=O)O)NC(=O)[C@H](CO)NC(=O)[C@H](CS)NC(=O)[C@@H]1CCCN1C(=O)[C@H](CO)NC(=O)[C@H](CO)NC(=O)[C@@H](NC(=O)[C@H](CC(N)=O)NC(=O)[C@H](Cc1ccccc1)NC(=O)[C@@H](NC(=O)[C@H](Cc1ccccc1)NC(=O)[C@H](C)NC(=O)[C@H](Cc1c[nH]cn1)NC(=O)[C@@H]1CCCN1C(=O)[C@@H](NC(=O)[C@H](COP(=O)(O)O)NC(=O)[C@H](Cc1ccc(O)cc1)NC(=O)[C@H](CCCNC(=N)N)NC(=O)[C@H](Cc1c[nH]cn1)NC(=O)[C@@H](N)CCC(N)=O)[C@@H](C)O)[C@@H](C)O)[C@@H](C)O)C(=O)N[C@@H](CO)C(=O)N[C@@H](CCC(N)=O)C(=O)N[C@@H](CCCNC(=N)N)C(=O)N[C@@H](CCC(N)=O)C(=O)N[C@@H](CCCNC(=N)N)C(=O)N[C@@H](CO)C(=O)N[C@H](C(=O)N[C@@H](COP(=O)(O)O)C(=O)N[C@H](C(=O)N1CCC[C@H]1C(=O)N[C@@H](CC(N)=O)C(=O)N[C@H](C(=O)N[C@@H](Cc1c[nH]cn1)C(N)=O)C(C)C)[C@@H](C)O)[C@@H](C)O` [CRaf] (H-QHRY[pS]TPHAFTFNTSSPCSEGSLSQRQRST[pS]TPNVH-NH2), on 14‐3‐3ζ, the pKd is 7.10. Further, the “binding ratio from ITC (peptide/protein), N” value on 14‐3‐3σ worked out at 0.84±0.01.
